Screening results (PubChem)
Compounds with a hit are over-represented: about 1.4% of the library has one in this group of screens.
Rev-erbA mod – modulators of Rev-erb alpha DNA binding, primary screen, biochemical, FITC-DNA, fluorescence polarization, uHTS. Nuclear receptor subfamily 1 group D member 1 (Homo sapiens), P20393. Rev-erbα–FITC-DNA binding, 90 min. activity, % at 10 µM. hit rate 0.79% among 370,000. AID 1259318, 2017;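 active means activity above about 14%, limit read from the data; passing the limit was not always enough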;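 further: 0% = DMSO wells with 35 nM protein and 100% = DMSO wells with 750 nM protein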
Target sequence (P20393 whole entry, looked up): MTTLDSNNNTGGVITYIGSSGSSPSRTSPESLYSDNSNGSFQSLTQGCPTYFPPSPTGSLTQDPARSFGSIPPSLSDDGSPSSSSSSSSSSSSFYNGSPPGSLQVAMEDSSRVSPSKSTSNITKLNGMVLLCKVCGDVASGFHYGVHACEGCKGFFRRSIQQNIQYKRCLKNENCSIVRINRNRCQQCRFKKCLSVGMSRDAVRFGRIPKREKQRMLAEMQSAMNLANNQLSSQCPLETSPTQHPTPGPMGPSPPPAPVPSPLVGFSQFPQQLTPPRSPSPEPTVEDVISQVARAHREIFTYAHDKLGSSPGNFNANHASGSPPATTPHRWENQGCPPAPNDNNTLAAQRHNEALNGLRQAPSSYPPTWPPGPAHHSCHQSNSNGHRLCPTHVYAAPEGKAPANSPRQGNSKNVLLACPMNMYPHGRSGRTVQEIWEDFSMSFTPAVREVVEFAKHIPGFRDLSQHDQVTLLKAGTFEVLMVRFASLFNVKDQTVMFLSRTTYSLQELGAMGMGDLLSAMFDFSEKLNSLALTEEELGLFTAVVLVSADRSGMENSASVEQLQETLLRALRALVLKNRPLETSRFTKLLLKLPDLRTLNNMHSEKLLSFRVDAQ
PG9 Ab binder – binders of HIV-1 gp120 antibody PG9, primary screen, biochemical, TR-FRET | TR-FRET gp120-PG9 antibody binding | inhibition, % at 6.7 µM | hit rate 0.43% among 360,000; in the data active means inhibition above about 8.5%
NR2E3 ag-1 – NR2E3 agonists in two-hybrid cells, primary screen, cell-based, luminescence, CHO-S, Gal4-NCOR/VP16-NR2E3 | luciferase | hit rate 0.35% among 360,000 | inhibition of corepressor binding, % at 3.98 µM;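 active means inhibition above the mean of all tested compounds plus 3 SD, cut at about 70% in these data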;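 further: 0% = DMSO with NR2E3 transfected cells and 100% = cells lacking NR2E3 construct; higher means lower luciferase signal from less NR2E3 corepressor binding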
NR2E3 ag-2 – inhibitors of NR2E3-RetCOR corepressor binding, primary screen, NR2E3 agonist project, biochemical, TR-FRET, GST-NR2E3, biotin-RetCOR. inhibition of corepressor binding, % at 4.78 µM. hit rate 0.12% among 320,000. Photoreceptor-specific nuclear receptor (Homo sapiens), Q9Y5X4. 1536-well;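 active means percent inhibition above the cutoff of mean plus 3 SD of all tested compounds, set per screening campaign, cut at about 20% in these data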;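 further: 0% = DMSO wells and 100% = biotin wells as full block of FRET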
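Format: 1536-well format; test system: GST-NR2E3 and biotin-RetCOR proteins; read-out basis: percent inhibition of TR-FRET ratio; timing: 5 h incubation at 4 °C; detection: time-resolved FRET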
NR1D1 mod conf – modulators of Rev-erb alpha DNA binding, confirmation, biochemical, FITC-DNA, fluorescence polarization, single point. shares compounds with Rev-erbA mod. 90 min. activation, % at 25 µM. hit rate 61% among 3,000. AID 1259319, 2017;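 active means activation at or above a set limit, or at least 3 SD above the negative control mean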;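 further: 0% = 35 nM protein with DMSO and 100% = 750 nM protein high control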
RORg DNA counter – modulation of RORgamma DNA binding, dose response, counter-screen for Rev-erb alpha modulator project, biochemical, fluorescence polarization, FITC-DNA. IC50, µM. hit rate 8% among 910. shares compounds with Rev-erbA mod. purified RORgamma protein-FITC-DNA binding;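 active means Compounds whose fitted half-maximal concentration for disrupting protein-DNA binding is below 10 micromolar; the record names Rev-erb in its text, so the target is in doubt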
Starred values were filed as active, the others as inactive; i = inactive; / = no result given.

SMILES | Rev-erbA mod | PG9 Ab binder | NR2E3 ag-1 | NR2E3 ag-2 | NR1D1 mod conf | RORg DNA counter
CC(C)NC(=O)Nc1nnc([C@H]2C[C@H](O)[C@@H](CO)O2)s1 | 3 | 1 | -10 | / | / | /
CCC(=O)N1CCC1(C)C(=O)Nc1cnc2ccccc2c1 (centres undefined) | 17* | 0 | 5 | / | -2 | /
COC(=O)C1CCN(C(=O)c2cc3c(=O)n4cccc(C)c4nc3n2Cc2ccccc2)CC1 | 40* | -3 | -29 | 3 | 23* | /
COC(=O)/C(C#N)=C/c1c(N2CCN(c3ccc(OC)cc3)CC2)nc2c(C)cccn2c1=O | 33* | -1 | -8 | -3 | 1 | /
COc1ccc2c(C)cc(SCC(=O)N3CCOCC3)nc2c1 | 5 | 1 | -5 | 2 | / | /
CSc1ccc(CCNC(=O)c2cc(-c3ccccc3)c(N3CCOCC3)s2)cc1 | 67* | 2 | -1 | 4 | 51* | i
O[C@H]1C[C@H](c2ccccc2)N(Cc2cccs2)C[C@@H]1n1cc(C2CC2)nn1 | 18* | 0 | -5 | / | 6 | /
CCOC(=O)c1ccc2nc(Nc3nc4ccc(F)cc4s3)sc2c1 | 35* | 0 | 37 | -1 | 31* | >40
O=C(NCC1CCCO1)c1cc2c(s1)CCC2 (centres undefined) | -3 | 0 | -65 | 4 | / | /
N#Cc1ccc(Cn2ccc3ccc(-c4ccc5ccn(Cc6ccc(C#N)cc6)c5c4)cc32)cc1 | 1 | / | / | / | / | /
Cc1nnc(N(C)C(=O)c2ccccn2)s1 | -4 | 0 | 20 | 4 | / | /
Cc1cc(C)c2cc(C#N)c(SCC(=O)Nc3ccc4c(c3)OCO4)nc2c1 | 62* | 4 | -8 | 0 | 196* | >40
COc1cc(/C=C/C(=O)OCC(=O)N2c3ccccc3CC2C)cc(OC)c1OC (centres undefined) | 12 | -1 | -9 | 4 | / | /
CCCc1cc2c(=O)c(-c3nc4ccccc4s3)c(COCC(=O)O)oc2cc1O | 30* | 0 | -121 | / | 18 | /
O=C(COCc1nc2ccccc2c(=O)[nH]1)NCC1CCCCC1 | -3 | 1 | -2 | -1 | / | /
Cc1ccc(Cn2c(SCC(=O)Nc3cc(C)on3)nc3ccccc3c2=O)cc1 | 45* | 17* | -9 | 1 | 19* | /
O=C(NCC1CCCO1)c1nn2c(C(F)(F)F)cc(-c3cc(Br)cs3)nc2c1Br (centres undefined) | 23* | 0 | -22 | 0 | -4 | /
Nc1cccc(N2C(=O)c3cccc4c(N)ccc(c34)C2=O)c1 | 80* | -15 | -25 | -6 | 64* | >40
N#C/C(=C\c1ccc(N2CCOCC2)o1)C(=O)Nc1ccc(O)cc1 | 44* | -26 | -46 | -16 | 27* | /
CCOC(=O)C1=C(C)N(C)C(C)=C(C(=O)OCC)C1c1ccsc1 | 0 | -2 | 2 | 0 | / | /
CC(=O)Nc1ccc(S(=O)(=O)Nc2nc3ccccc3nc2-n2ccc(=NC(=O)c3ccccc3)cc2)cc1 | 0 | 0 | -33 | -3 | / | /
COc1ccc(CC2(CO)CCN(Cc3cnn(-c4ccc(F)cc4)c3)CC2)cc1 | -8 | 1 | -6 | 6 | / | /
Brc1ccc(-c2nn3c(-c4ccccc4)nnc3s2)cc1 | 34* | / | / | / | 71* | 2.9*
O=C(CCCOc1ccc(Cl)cc1Cl)NNC(=O)c1ccc(NC(=O)c2ccccc2)cc1 | 74* | 2 | 6 | -1 | 99* | >40
CCC(C)[C@H](N)C(=O)N[C@H]1CCC2C3CC=C4C[C@@H](O)CC[C@]4(C)C3CC[C@@]21C (some centres undefined) | -7 | 1 | -6 | / | / | /
SMILES | Rev-erbA mod | PG9 Ab binder | NR2E3 ag-1 | NR2E3 ag-2 | NR1D1 mod conf | RORg DNA counter
CC(C)n1cc(/C=C/c2cc[n+](C)cc2)c2ccccc21 | 209* | -8 | -43 | / | 203* | >40
N#C/C(=C/c1ccc(N2CCCCC2)o1)C(=O)Nc1ccc2ccccc2c1 | 67* | -1 | -42 | / | 25* | /
CCOC(=O)c1sc2nc(NC(=O)COc3ccccc3)sc2c1C | 23* | 0 | -4 | 5 | 14* | /
Cc1nonc1NC(=O)CSc1ccc(-c2ccccc2)nn1 | -3 | 0 | -8 | 0 | / | /
Cc1c(C(=O)OCC(=O)Nc2ccc(S(N)(=O)=O)cc2)oc2c1ccc1ccccc12 | 16* | 5 | -8 | 4 | 18 | /
COc1ccc(C(=O)C2CCCN(C(=O)C3CCOCC3)C2)cc1OC (centres undefined) | -2 | -2 | 2 | 0 | / | /
COc1ccc2cc(N3CCCC3=O)ccc2c1 | 0 | -1 | -36 | / | / | /
CCN1C(=O)CS/C1=N\S(=O)(=O)c1ccc(Cl)cc1 | -1 | -1 | 9 | 2 | / | /
CCN(CC)c1ccc(/C=C(/C#N)C(=O)NCc2ccccc2)o1 | 25* | -14 | -80 | -4 | 6 | /
Cc1ccc(C)c(OCCC(=O)NCCc2ccc(Cl)cc2)c1 | 23* | 4 | 6 | 0 | 27* | /
COc1ccc(C(=O)Nc2ccc(N3CCN(c4ccc(OC)cc4)CC3)c(C#N)c2)cc1 | 84* | -1 | -12 | 1 | 56* | /
O=C(NCCc1ccccc1F)C1CCC(=O)N(Cc2ccccc2F)C1 (centres undefined) | -2 | 0 | -57 | -3 | / | /
COc1ccc(-c2ccc(-c3noc(-c4ccccc4F)n3)c(OC)n2)cc1 | 38* | -2 | 4 | / | 39* | >40
Cc1nn(C)c(C)c1NC(=O)CSc1nc(-c2ccccc2F)nc2c1cnn2-c1ccccc1 | 42* | -1 | -22 | / | 63* | >40
C#Cc1ccc([C@H]2C=C(C(=O)OCC=C)O[C@@H](OCCCCO)C2)cc1 | -2 | 1 | 8 | 3 | / | /
Cc1cccc(C)c1NC(=O)C1C(c2ccc3c(c2)OCO3)=Nc2ccccc2N1C(=O)c1cccc2ccccc12 (centres undefined) | 29* | -2 | / | / | 17* | /
Cc1cc(C)c(C)c(S(=O)(=O)NCC(=O)Nc2ccccc2F)c1C | -5 | -1 | -6 | / | / | /
COC(=O)c1sc(NC(=S)NC(=O)c2cc(OC)c(OC)c(OC)c2)nc1C | 57* | -2 | -7 | 2 | 1 | /
O=C(CSc1nnc(-c2cccs2)n1-c1cccc(Cl)c1)c1cccc2c1OCCO2 | 79* | 0 | -12 | -2 | 85* | >40
Cc1ccc(C)c(NC(=S)N2CCN(c3cccc(C(F)(F)F)c3)CC2)c1 | 2 | -3 | 7 | 2 | / | /
Cn1c(=O)c(NCCc2ccccc2)c2c3c(cccc31)C(=O)c1ccccc1-2 | 97* | 4 | -27 | 8 | 69* | >40
C#CCOCCOCCOCCNc1nc(N2CCN(C(=O)Cn3cc(CCO)nn3)CC2)nc(N2CCN(C(=O)Cn3cc(CCO)nn3)CC2)n1 | -2 | 2 | -25 | / | / | /
COc1ccc(CNc2ccc(Cl)cc2)cc1Cn1ccnc1 | -4 | 2 | 21 | -3 | / | /
